Data taken from ChEMBL document CHEMBL1154215, “Constituents of the leaves of Magnolia ovata” (2009).
Calls of active or inactive are those of the source. The calls are words filed in the database; no cut-off is given here.

What was measured:
Format in all cases: functional
[1] = test system: Staphylococcus epidermidis; experiment: Antimicrobial activity against Staphylococcus epidermidis ATCC 12228 by broth microdilution method
How it was run: (§1)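 Broth microdilution in 96-well plates; compounds tested from 10 to 1000 μg/mL. MIC is the lowest concentration giving complete inhibition of the strain. Positive controls were bacitracine (0.2 UI mL⁻¹) and ketoconazole (100.0 μg mL⁻¹). Negative control was DMSO–sterile water (5:95, v/v). Run in duplicate per microorganism and repeated three times.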

Escherichia coli = experiment: Antimicrobial activity against Escherichia coli ATCC 10799 by broth microdilution method; how it was run: as §1
Staphylococcus aureus = experiment: Antimicrobial activity against Staphylococcus aureus ATCC 14458 by broth microdilution method; how it was run: as §1
Pseudomonas aeruginosa = experiment: Antimicrobial activity against Pseudomonas aeruginosa ATCC 15442 by broth microdilution method; how it was run: as §1
Nakaseomyces glabratus = experiment: Antimicrobial activity against Candida glabrata ATCC 30070 by broth microdilution method; how it was run: as §1
[2] = test system: Radical scavenging activity; experiment: Antioxidant activity assessed as DPPH radical scavenging activity
How it was run: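 DPPH (250 μM in MeOH) added to methanolic compound solutions, seven serial […] dilutions giving a final range of 100 to 1.6 μg mL⁻¹. Quercetin and Trolox served as positive controls. Triplicate assays. SC₅₀ is the concentration (μg mL⁻¹) scavenging 50% of DPPH radicals, reported as mean (%RSD).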

Candida tropicalis = experiment: Antimicrobial activity against Candida tropicalis ATCC 157 by broth microdilution method; how it was run: as §1
Candida dubliniensis = experiment: Antimicrobial activity against Candida dubliniensis ATCC 778157 by broth microdilution method; how it was run: as §1

Row | SMILES | MIC [1] [µg/mL] | MIC (Escherichia coli) [µg/mL] | MIC (Staphylococcus aureus) [µg/mL] | MIC (Pseudomonas aeruginosa) [µg/mL] | MIC (Nakaseomyces glabratus) [µg/mL] | Activity [2] | MIC (Candida tropicalis) [µg/mL] | MIC (Candida dubliniensis) [µg/mL] | SC50 [2] [µg/mL]
1 | C[C@H]([C@H](C)Cc1ccc2c(c1)OCO2)[C@H](O)c1ccc2c(c1)OCO2 (relative stereo) [MAGNOVATIN A] | > 100 | > 100 | > 100 | > 100 | > 100 | inactive | > 100 | > 100 | –
2 | C/C=C/c1cc(OC)c2c(c1)[C@@H](C)[C@H](c1ccc(OC)c(OC)c1)O2 [ACUMINATIN] | > 100 | > 100 | > 100 | > 100 | > 100 | inactive | > 100 | > 100 | –
3 | C/C=C/c1cc(OC)c2c(c1)[C@@H](C)[C@H](c1ccc(O)c(OC)c1)O2 [LICARINE A] | > 100 | > 100 | > 100 | > 100 | > 100 | – | > 100 | > 100 | 56.1
4 | O=c1c(O)c(-c2ccc(O)c(O)c2)oc2cc(O)cc(O)c12 | – | – | – | – | – | – | – | – | 13
5 | Cc1c(C)c2c(c(C)c1O)CCC(C)(C(=O)O)O2 (stereo unspecified) | – | – | – | – | – | – | – | – | 2.2
